# Experimental data reported in ChEMBL document CHEMBL2086252, “Syntheses and evaluation of anticonvulsant activity of novel branched alkyl carbamates” (J Med Chem, 2012).
# Calls of active or inactive are those of the source. No cut-off for these calls is given here.
# How the values were obtained:
# Mus musculus [1] = assay: Neurotoxicity in albino CF1 mouse assessed as minimal motor impairment at 100 mg/kg, ip after 0.5 hrs by rotarod test; type: toxicity, organism-based; design: dose 100 mg/kg, route intraperitoneal; conditions: in vivo
# Outline: (§1)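 Mice dosed ip at 30, 100 or 300 mg/kg, then tested 0.5 h and 4 h after administration in the MES or scMet test. Protection was recorded as animals protected over animals tested. Neurotoxicity was recorded as motor impairment or sedation, as animals affected over animals tested.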
# Mus musculus [2] = assay: Anticonvulsant activity in albino CF1 mouse assessed as protection against subcutaneous metrazol-induced seizures at 30 mg/kg, ip after 4 hrs; type: functional, organism-based; design: dose 30 mg/kg; outline: as §1
# Mus musculus [3] = assay: Anticonvulsant activity in albino CF1 mouse assessed as protection against subcutaneous metrazol-induced seizures at 100 mg/kg, ip after 0.5 hrs; type: functional, organism-based; design: dose 100 mg/kg; outline: as §1
# Mus musculus [4] = assay: Anticonvulsant activity in albino CF1 mouse assessed as protection against maximal electroshock-induced seizures at 100 mg/kg, ip after 4 hrs; type: functional, organism-based; design: dose 100 mg/kg; outline: as §1
# Rattus norvegicus [5] = assay: Neurotoxicity in pilocarpine-induced status epilepticus Sprague-Dawley albino rat model assessed as minimal motor impairment at 300 mg/kg, ip after 4 hrs by rotarod test; type: toxicity, organism-based; design: dose 300 mg/kg, route intraperitoneal; conditions: in vivo
# Outline: (§2)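 Rat pilocarpine status epilepticus model: test carbamate given at 0 or 30 min after the first observed Racine stage 3 motor seizure, which marks SE onset. Neurotoxicity was scored within the same model.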
# Mus musculus [6] = assay: Neurotoxicity in albino CF1 mouse assessed as minimal motor impairment at 300 mg/kg, ip after 4 hrs by rotarod test; type: toxicity, organism-based; design: dose 300 mg/kg, route intraperitoneal; conditions: in vivo; outline: as §1
# Mus musculus [7] = assay: Anticonvulsant activity in albino CF1 mouse assessed as protection against maximal electroshock-induced seizures at 100 mg/kg, ip after 0.5 hrs; type: functional, organism-based; design: dose 100 mg/kg; outline: as §1
# Rattus norvegicus [8] = assay: Neurotoxicity in pilocarpine-induced status epilepticus Sprague-Dawley albino rat model assessed as minimal motor impairment at 30 mg/kg, ip after 2 hrs by rotarod test; type: toxicity, organism-based; design: dose 30 mg/kg, route intraperitoneal; conditions: in vivo; outline: as §2
# Mus musculus [9] = assay: Anticonvulsant activity in albino CF1 mouse assessed as protection against maximal electroshock-induced seizures at 30 mg/kg, ip after 4 hrs; type: functional, organism-based; design: dose 30 mg/kg; outline: as §1
# Mus musculus [10] = assay: Anticonvulsant activity in albino CF1 mouse assessed as protection against maximal electroshock-induced seizures at 300 mg/kg, ip after 4 hrs; type: functional, organism-based; design: dose 300 mg/kg; outline: as §1
# Mus musculus [11] = assay: Anticonvulsant activity in albino CF1 mouse assessed as protection against maximal electroshock-induced seizures at 300 mg/kg, ip after 0.5 hrs; type: functional, organism-based; design: dose 300 mg/kg; outline: as §1
# Rattus norvegicus [12] = assay: Neurotoxicity in pilocarpine-induced status epilepticus Sprague-Dawley albino rat model assessed as minimal motor impairment at 100 mg/kg, ip after 0.5 hrs by rotarod test; type: toxicity, organism-based; design: dose 100 mg/kg, route intraperitoneal; conditions: in vivo
# Rattus norvegicus [13] = assay: Neurotoxicity in pilocarpine-induced status epilepticus Sprague-Dawley albino rat model assessed as minimal motor impairment at 100 mg/kg, ip after 0.25 hr by rotarod test; type: toxicity, organism-based; design: dose 100 mg/kg, route intraperitoneal; conditions: in vivo
# Mus musculus [14] = assay: Anticonvulsant activity in albino CF1 mouse assessed as protection against subcutaneous metrazol-induced seizures at 100 mg/kg, ip after 4 hrs; type: functional, organism-based; design: dose 100 mg/kg; outline: as §1
# Rattus norvegicus [15] = assay: Neurotoxicity in pilocarpine-induced status epilepticus Sprague-Dawley albino rat model assessed as minimal motor impairment at 100 mg/kg, ip after 2 hrs by rotarod test; type: toxicity, organism-based; design: dose 100 mg/kg, route intraperitoneal; conditions: in vivo
# Mus musculus [16] = assay: Anticonvulsant activity in albino CF1 mouse assessed as protection against maximal electroshock-induced seizures at 30 mg/kg, ip after 0.5 hrs; type: functional, organism-based; design: dose 30 mg/kg; outline: as §1
# Rattus norvegicus [17] = assay: Neurotoxicity in pilocarpine-induced status epilepticus Sprague-Dawley albino rat model assessed as minimal motor impairment at 300 mg/kg, ip after 0.25 hr by rotarod test; type: toxicity, organism-based; design: dose 300 mg/kg, route intraperitoneal; conditions: in vivo; outline: as §2
# Mus musculus [18] = assay: Neurotoxicity in albino CF1 mouse assessed as minimal motor impairment at 30 mg/kg, ip after 0.5 hrs by rotarod test; type: toxicity, organism-based; design: dose 30 mg/kg, route intraperitoneal; conditions: in vivo; outline: as §1
# Mus musculus [19] = assay: Anticonvulsant activity in albino CF1 mouse assessed as protection against subcutaneous metrazol-induced seizures at 30 mg/kg, ip after 0.5 hrs; type: functional, organism-based; design: dose 30 mg/kg; outline: as §1
# Rattus norvegicus [20] = assay: Neurotoxicity in pilocarpine-induced status epilepticus Sprague-Dawley albino rat model assessed as minimal motor impairment at 30 mg/kg, ip after 0.5 hrs by rotarod test; type: toxicity, organism-based; design: dose 30 mg/kg, route intraperitoneal; conditions: in vivo; outline: as §2
# Mus musculus [21] = assay: Neurotoxicity in albino CF1 mouse assessed as minimal motor impairment at 100 mg/kg, ip after 4 hrs by rotarod test; type: toxicity, organism-based; design: dose 100 mg/kg, route intraperitoneal; conditions: in vivo; outline: as §1
# Rattus norvegicus [22] = assay: Neurotoxicity in pilocarpine-induced status epilepticus Sprague-Dawley albino rat model assessed as minimal motor impairment at 30 mg/kg, ip after 4 hrs by rotarod test; type: toxicity, organism-based; design: dose 30 mg/kg, route intraperitoneal; conditions: in vivo; outline: as §2
# Rattus norvegicus [23] = assay: Neurotoxicity in Sprague-Dawley albino rat assessed as minimal motor impairment at 30 mg/kg, po by rotarod test; type: toxicity, organism-based; design: dose 30 mg/kg, route oral; conditions: in vivo
# Outline: (§3)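 Rats dosed orally. Anti-MES protection was scored as animals protected over animals tested at each time after dosing. Neurotoxicity was scored as motor impairment or sedation, as animals affected over animals tested.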
# Mus musculus [24] = assay: Neurotoxicity in albino CF1 mouse assessed as minimal motor impairment at 30 mg/kg, ip after 4 hrs by rotarod test; type: toxicity, organism-based; design: dose 30 mg/kg, route intraperitoneal; conditions: in vivo; outline: as §1
# Mus musculus [25] = assay: Anticonvulsant activity in albino CF1 mouse assessed as protection against subcutaneous metrazol-induced seizures at 300 mg/kg, ip after 0.5 hrs; type: functional, organism-based; design: dose 300 mg/kg; outline: as §1
# Rattus norvegicus [26] = assay: Neurotoxicity in pilocarpine-induced status epilepticus Sprague-Dawley albino rat model assessed as minimal motor impairment at 100 mg/kg, ip after 4 hrs by rotarod test; type: toxicity, organism-based; design: dose 100 mg/kg, route intraperitoneal; conditions: in vivo
# Rattus norvegicus [27] = assay: Neurotoxicity in pilocarpine-induced status epilepticus Sprague-Dawley albino rat model assessed as minimal motor impairment at 30 mg/kg, ip after 1 hr by rotarod test; type: toxicity, organism-based; design: dose 30 mg/kg, route intraperitoneal; conditions: in vivo; outline: as §2
# Rattus norvegicus [28] = assay: Anticonvulsant activity in Sprague-Dawley albino rat assessed as protection against maximal electroshock-induced seizures at 30 mg/kg, po after 15 mins; type: functional, organism-based; design: dose 30 mg/kg; outline: as §3
# Rattus norvegicus [29] = assay: Neurotoxicity in pilocarpine-induced status epilepticus Sprague-Dawley albino rat model assessed as minimal motor impairment at 300 mg/kg, ip after 1 hr by rotarod test; type: toxicity, organism-based; design: dose 300 mg/kg, route intraperitoneal; conditions: in vivo; outline: as §2
# Mus musculus [30] = assay: Anticonvulsant activity in albino CF1 mouse assessed as protection against subcutaneous metrazol-induced seizures at 300 mg/kg, ip after 4 hrs; type: functional, organism-based; design: dose 300 mg/kg; outline: as §1
# Rattus norvegicus [31] = assay: Neurotoxicity in pilocarpine-induced status epilepticus Sprague-Dawley albino rat model assessed as minimal motor impairment at 30 mg/kg, ip after 0.25 hr by rotarod test; type: toxicity, organism-based; design: dose 30 mg/kg, route intraperitoneal; conditions: in vivo; outline: as §2
# Rattus norvegicus [32] = assay: Anticonvulsant activity in Sprague-Dawley albino rat assessed as protection against maximal electroshock-induced seizures at 30 mg/kg, po after 30 mins; type: functional, organism-based; design: dose 30 mg/kg; outline: as §3
# Rattus norvegicus [33] = assay: Neurotoxicity in pilocarpine-induced status epilepticus Sprague-Dawley albino rat model assessed as minimal motor impairment at 300 mg/kg, ip after 0.5 hrs by rotarod test; type: toxicity, organism-based; design: dose 300 mg/kg, route intraperitoneal; conditions: in vivo; outline: as §2
# Rattus norvegicus [34] = assay: Anticonvulsant activity in Sprague-Dawley albino rat assessed as protection against maximal electroshock-induced seizures at 30 mg/kg, po after 4 hrs; type: functional, organism-based; design: dose 30 mg/kg; outline: as §3
# Mus musculus [35] = assay: Neurotoxicity in albino CF1 mouse assessed as minimal motor impairment at 300 mg/kg, ip after 0.5 hrs by rotarod test; type: toxicity, organism-based; design: dose 300 mg/kg, route intraperitoneal; conditions: in vivo; outline: as §1
compound,measurement,setting,value
CCC(COC(N)=O)CC(C)C (racemic),Activity,Mus musculus [1],Non-toxic
same,Activity,Mus musculus [2],inactive
same,Activity,Mus musculus [3],inactive
same,Activity,Mus musculus [4],inactive
same,Activity,Rattus norvegicus [5],Non-toxic
same,Activity,Mus musculus [6],Non-toxic
same,Activity,Mus musculus [7],inactive
same,Activity,Rattus norvegicus [8],Non-toxic
same,Activity,Mus musculus [9],inactive
same,Activity,Mus musculus [10],inactive
same,Activity,Mus musculus [11],Active
same,Activity,Rattus norvegicus [12],Toxic
same,Activity,Rattus norvegicus [13],Toxic
same,Activity,Mus musculus [14],inactive
same,Activity,Rattus norvegicus [15],Non-toxic
same,Activity,Mus musculus [16],inactive
same,Activity,Rattus norvegicus [17],Toxic
same,Activity,Mus musculus [18],Non-toxic
same,Activity,Mus musculus [19],inactive
same,Activity,Rattus norvegicus [20],Non-toxic
same,Activity,Mus musculus [21],Non-toxic
same,Activity,Rattus norvegicus [22],Non-toxic
same,Activity,Rattus norvegicus [23],Non-toxic
same,Activity,Mus musculus [24],Non-toxic
same,Activity,Mus musculus [25],Active
same,Activity,Rattus norvegicus [26],Non-toxic
same,Activity,Rattus norvegicus [27],Non-toxic
same,Activity,Rattus norvegicus [28],inactive
same,Activity,Rattus norvegicus [29],Toxic
same,Activity,Mus musculus [30],inactive
same,Activity,Rattus norvegicus [31],Non-toxic
same,Activity,Rattus norvegicus [32],inactive
same,Activity,Rattus norvegicus [33],Toxic
same,Activity,Rattus norvegicus [34],inactive
same,Activity,Mus musculus [35],Toxic
